Data taken from ChEMBL document CHEMBL1126061, “Cyclic RGD peptide analogues as antiplatelet antithrombotics” (J Med Chem, 1992).
Where a SMILES comes first, the peptide text is derived from it. Bridges are numbered along the chain shown (N, C = ends).

What follows are compounds tested against Integrin alpha-IIb/beta-3 (Homo sapiens, UniProt P05106+P08514) (assay: The compound was tested for the inhibition of fibrinogen receptor).
Chain of Integrin alpha-IIb/beta-3 (P05106 27-788 limits assumed): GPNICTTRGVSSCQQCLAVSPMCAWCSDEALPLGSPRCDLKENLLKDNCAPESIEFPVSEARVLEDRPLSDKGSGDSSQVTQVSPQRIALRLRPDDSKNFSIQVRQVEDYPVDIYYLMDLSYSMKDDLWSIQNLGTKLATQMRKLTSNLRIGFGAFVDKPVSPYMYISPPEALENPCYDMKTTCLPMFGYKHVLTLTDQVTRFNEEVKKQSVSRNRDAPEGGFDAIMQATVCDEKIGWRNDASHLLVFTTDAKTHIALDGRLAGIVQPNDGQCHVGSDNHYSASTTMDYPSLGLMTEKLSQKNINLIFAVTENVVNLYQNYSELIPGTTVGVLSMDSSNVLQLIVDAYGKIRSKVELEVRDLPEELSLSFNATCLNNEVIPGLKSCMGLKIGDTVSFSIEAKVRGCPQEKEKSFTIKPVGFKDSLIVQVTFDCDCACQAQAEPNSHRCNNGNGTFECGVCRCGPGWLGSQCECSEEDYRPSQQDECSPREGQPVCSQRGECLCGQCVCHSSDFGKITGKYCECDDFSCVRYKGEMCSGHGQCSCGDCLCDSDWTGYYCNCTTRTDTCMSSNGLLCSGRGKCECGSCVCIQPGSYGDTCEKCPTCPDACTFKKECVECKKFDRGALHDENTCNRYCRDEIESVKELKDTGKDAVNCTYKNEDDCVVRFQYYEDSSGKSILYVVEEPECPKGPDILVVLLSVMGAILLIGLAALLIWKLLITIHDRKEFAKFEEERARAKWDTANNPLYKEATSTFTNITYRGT
Chain of Integrin alpha-IIb/beta-3 (P08514 32-887 limits assumed): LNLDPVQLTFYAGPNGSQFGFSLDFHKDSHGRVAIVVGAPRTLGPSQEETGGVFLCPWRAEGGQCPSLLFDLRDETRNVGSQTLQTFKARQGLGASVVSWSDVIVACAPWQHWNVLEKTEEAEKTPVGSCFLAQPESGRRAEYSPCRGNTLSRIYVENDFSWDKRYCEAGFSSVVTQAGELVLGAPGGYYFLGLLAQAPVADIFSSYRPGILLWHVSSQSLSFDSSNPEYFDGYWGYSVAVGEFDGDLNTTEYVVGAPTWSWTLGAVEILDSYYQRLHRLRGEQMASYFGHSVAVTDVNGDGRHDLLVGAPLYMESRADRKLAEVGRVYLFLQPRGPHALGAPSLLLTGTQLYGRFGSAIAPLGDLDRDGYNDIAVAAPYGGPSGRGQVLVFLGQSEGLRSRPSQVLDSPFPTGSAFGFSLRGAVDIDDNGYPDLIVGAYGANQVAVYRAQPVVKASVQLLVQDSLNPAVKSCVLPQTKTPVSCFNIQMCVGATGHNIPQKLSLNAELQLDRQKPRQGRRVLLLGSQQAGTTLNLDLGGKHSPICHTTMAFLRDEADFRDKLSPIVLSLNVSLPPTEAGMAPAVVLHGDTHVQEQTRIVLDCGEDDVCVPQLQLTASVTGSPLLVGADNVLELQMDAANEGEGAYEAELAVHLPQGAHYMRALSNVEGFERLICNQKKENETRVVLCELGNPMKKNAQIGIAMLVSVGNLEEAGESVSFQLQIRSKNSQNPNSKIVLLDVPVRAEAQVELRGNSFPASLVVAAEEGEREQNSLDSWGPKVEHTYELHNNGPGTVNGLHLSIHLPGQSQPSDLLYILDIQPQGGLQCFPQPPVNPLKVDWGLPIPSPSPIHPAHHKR
Chain of Integrin alpha-IIb/beta-3 (P08514 891-1039 limits assumed): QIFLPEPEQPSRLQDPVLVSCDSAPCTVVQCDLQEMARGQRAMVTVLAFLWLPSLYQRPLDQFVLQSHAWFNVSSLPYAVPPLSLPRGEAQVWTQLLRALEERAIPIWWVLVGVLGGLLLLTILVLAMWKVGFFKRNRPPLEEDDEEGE
Assay type: protein-complex assay
Summary of the method: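 Solid-phase ELISA: human fibrinogen (10 µg/mL) coated, BSA-blocked; samples plus purified human platelet GPIIbIIIa (40 µg/mL) incubated 1 h at room temperature. Bound receptor detected with anti-GPIIbIIIa antibody AP3 (1 µg/mL, 1 h), then goat anti-mouse HRP (1 h); OPD/H2O2 at pH 5, stopped with H2SO4, absorbance 492-405 nm. IC50 from four-parameter fit; n ≥ 3.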
`N=C(N)NCCC[C@@H]1NC(=O)CNC(=O)C(c2ccc(-c3ccccc3)cc2)SC[C@@H](C(=O)O)NC(=O)[C@H](CC(=O)O)NC(=O)CNC1=O` (stereo in doubt; 19B) was tested, and the IC50 was 0.0035 µM. In the case of `CC(C)C[C@H]1NC(=O)CSC[C@@H](C(=O)O)NC(=O)[C@H](CC(=O)O)NC(=O)CNC(=O)[C@H](CCCNC(=N)N)NC1=O`, the IC50 is reported as 0.038 µM. With `N=C(N)NCCC[C@@H]1NC(=O)[C@H](CO)NC(=O)CSC[C@@H](C(=O)O)NC(=O)[C@H](CC(=O)O)NC(=O)CNC1=O` the IC50 was 0.004 µM. Work on `CC(=O)NCC(=O)N[C@@H](CCCNC(=N)N)C(=O)NCC(=O)N[C@@H](CC(=O)O)C(=O)N[C@H](C(N)=O)C(C)C` (Ac-GRGDV-NH2) yielded an IC50 of 0.434 µM. In the case of `N=C(N)NCCC[C@@H]1NC(=O)CNC(=O)C(c2ccccc2)SC[C@@H](C(=O)O)NC(=O)[C@H](CC(=O)O)NC(=O)CNC1=O` (stereo in doubt; 18B), the IC50 is reported as 0.0005 µM. `N=C(N)NCCC[C@@H]1NC(=O)CNC(=O)C(c2ccccc2)SC[C@@H](C(=O)O)NC(=O)[C@H](CC(=O)O)NC(=O)CNC1=O` (stereo in doubt; 18A) showed an IC50 of 0.015 µM. `N=C(N)NCCC[C@@H]1NC(=O)CNC(=O)C(c2cccc(C(F)(F)F)c2)SC[C@@H](C(=O)O)NC(=O)[C@H](CC(=O)O)NC(=O)CNC1=O` (stereo in doubt; 24A) gave an IC50 of 0.035 µM. Work on `N=C(N)NCCC[C@@H]1NC(=O)CNC(=O)CSC[C@@H](C(=O)O)NC(=O)[C@H](CC(=O)O)NC(=O)CNC1=O` ({CH2CO}-GRGDC-OH; thioether N-5) yielded an IC50 of 0.0042 µM. `N=C(N)NCCC[C@@H]1NC(=O)[C@H](CC(N)=O)NC(=O)C[S+]([O-])C[C@@H](C(=O)O)NC(=O)[C@H](CC(=O)O)NC(=O)CNC1=O` (stereo in doubt; 67B) was tested, and the IC50 was 0.0053 µM. `N=C(N)NCCC[C@@H]1NC(=O)[C@H](CCC(=O)O)NC(=O)C[S+]([O-])C[C@@H](C(=O)O)NC(=O)[C@H](CC(=O)O)NC(=O)CNC1=O` (stereo in doubt; 73A) showed an IC50 of 0.0047 µM. Work on `N=C(N)NCCC[C@@H]1NC(=O)[C@H](Cc2cnc[nH]2)NC(=O)CSC[C@@H](C(=O)O)NC(=O)[C@H](CC(=O)O)NC(=O)CNC1=O` yielded an IC50 of 0.003 µM. For `CC(C)C[C@H](NC(=O)[C@H](CC(=O)O)NC(=O)CNC(=O)[C@@H](N)CCCN=C(N)N)C(=O)O` (H-RGDL-OH), the IC50 was 0.105 µM. In the case of `NCC(=O)N[C@@H](CCCN=C(N)N)C(=O)NCC(=O)N[C@@H](CC(=O)O)C(=O)N[C@@H](Cc1ccc(O)cc1)C(=O)O` (H-GRGDY-OH), the IC50 is reported as 0.24 µM. `N=C(N)NCCC[C@@H]1NC(=O)[C@@H](CCC(=O)O)NC(=O)CSC[C@@H](C(=O)O)NC(=O)[C@H](CC(=O)O)NC(=O)CNC1=O` gave an IC50 of 0.26 µM. For `N=C(N)NCCC[C@@H]1NC(=O)[C@H](Cc2ccc(O)cc2)NC(=O)CSC[C@@H](C(=O)O)NC(=O)[C@H](CC(=O)O)NC(=O)CNC1=O` ({CH2CO}-YRGDC-OH; thioether N-5), the IC50 was 0.0015 µM. `N=C(N)NCCC[C@@H]1NC(=O)[C@H](CCC(=O)O)NC(=O)C[S+]([O-])C[C@@H](C(=O)O)NC(=O)[C@H](CC(=O)O)NC(=O)CNC1=O` (stereo in doubt; 73B) showed an IC50 of 0.068 µM. For `N=C(N)NCCC[C@@H]1NC(=O)CNC(=O)C(c2ccc3ccccc3c2)SC[C@@H](C(=O)O)NC(=O)[C@H](CC(=O)O)NC(=O)CNC1=O` (stereo in doubt; 21B), the IC50 was 0.0028 µM. `CC(C)[C@H]1NC(=O)CSC[C@@H](C(=O)O)NC(=O)[C@H](CC(=O)O)NC(=O)CNC(=O)[C@H](CCCNC(=N)N)NC1=O` was tested, and the IC50 was 0.017 µM. With `N=C(N)NCCC[C@@H]1NC(=O)[C@@H](Cc2c[nH]c3ccccc23)NC(=O)CSC[C@@H](C(=O)O)NC(=O)[C@H](CC(=O)O)NC(=O)CNC1=O` the IC50 was 0.029 µM. Work on `N=C(N)NCCC[C@@H]1NC(=O)CNC(=O)CSC[C@@H](C(N)=O)NC(=O)[C@H](CC(=O)O)NC(=O)CNC1=O` ({CH2CO}-GRGDC-NH2; thioether N-5) yielded an IC50 of 0.012 µM. With `C[C@@H](O)[C@@H]1NC(=O)CSC[C@@H](C(=O)O)NC(=O)[C@H](CC(=O)O)NC(=O)CNC(=O)[C@H](CCCN=C(N)N)NC1=O` the IC50 was 0.0013 µM. Compound `NC(N)=NCCC[C@H](N)C(=O)NCC(=O)N[C@@H](CC(=O)O)C(=O)N[C@@H](Cc1ccc(O)cc1)C(=O)O` (H-RGDY-OH) has an IC50 of 0.07 µM.
